Reference: PMC3419596 (Cell stem cell, 2012)
Entries after “also recorded” stand apart in the source; their conditions may differ. Where two headings read alike, the source gives them in different places. Values belong to the molecule of their own block, whether it stands above or below them.

Columns and labels:
[1] = system: T-GFP mESCs; assay: Mesoderm inhibition assay, T-GFP mESC flow cytometry; type: cell-based, mouse; details: added at day 1 of differentiation
[2] = system: Myh6-GFP mESC; assay: mESC cardiogenesis assay, Myh6-GFP reporter; type: cell-based, mouse
[3] = system: TGFβ2 signaling; assay: SBE4-Luc; type: cell-based, human; details: for IC50: read-out: IC50 TGFβ2 signaling inhibition (SBE4-Luc)
In short: (§1)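 HEK293T cells grown in high-glucose DMEM with 1% FBS are co-transfected with SBE4-firefly luciferase and CMV-Renilla luciferase. After 12 h adhesion they are stimulated with Activin A or TGFβ2 (15 ng/ml each), with inhibitor added at the same time. Luminescence is read by dual-luciferase assay. IC50 comes from a log(inhibitor) vs normalized response fit, with toxic doses excluded; Emax is given as % inhibition. Data are mean ± SEM.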

[4] = system: Activin A signaling; assay: SBE4-Luc; type: cell-based, human; details: HEK293T, Activin A 15ng/ml
In short: as §1

[5] = system: TGFβ2 signaling (Lefty1 target gene); assay: Lefty1 mRNA in Cripto−/− mESC, TGFβ2-induced; type: cell-based, mouse; details: Cripto−/− mESCs
In short: (§2)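 Cripto−/− mESCs are moved to serum-free conditions. At day 2 of embryoid body formation they receive 15 ng/ml Activin A or 15 ng/ml TGFβ2 together with test compound. Lefty1 mRNA is measured by RT-qPCR (SYBR Green) on cDNA from total RNA. The TGFβ2 arm is also run as a time course, with a serum-free-medium-alone control. Data are mean ± SEM of ≥3 biological replicates; Student's t-test.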

[6] = system: Activin A signaling (Lefty1 target gene); assay: Lefty1 mRNA in Cripto−/− mESC, Activin A-induced; type: cell-based, mouse; details: 5μM, Cripto−/− mESCs
In short: as §2

[7] = target: type I (TGFBR1) TGFβ receptor (Homo sapiens, UniProt P36897); assay: TGFBR1 kinase activity; type: biochemical
[8] = target: type II (TGFBR2) TGFβ receptor (Homo sapiens, UniProt P37173); assay: TGFBR2 kinase activity; type: biochemical
[9] = system: SMAD2/3 phosphorylation induced by TGFβ2; assay: p-SMAD2/3 Western blot in HEK293T cells, TGFβ2 stimulation; type: cell-based, human
In short: (§3)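 HEK293T cells are treated with test compound and stimulated with Activin A or TGFβ. Cells are washed in cold PBS, lifted with enzyme-free buffer and lysed in ice-cold RIPA with protease and phosphatase inhibitors. Lysates are run on 10% SDS-Tris-glycine gels, blotted to PVDF and blocked and probed in 5% skim milk/TBST; detection by ECL or infrared imaging. p-SMAD2/3 is normalized to GAPD and total SMAD2/3 and reported as % inhibition.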

[10] = system: SMAD2/3 phosphorylation induced by Activin A; assay: p-SMAD2/3 Western blot in HEK293T cells, Activin A stimulation; type: cell-based, human
In short: as §3

[11] = system: HA-TGFBR2-mCherry; assay: Flow cytometry receptor degradation assay with HA-TGFBR2-mCherry in HEK293T; type: cell-based, human
[12] = system: TGFBR1; assay: TGFBR1 protein levels by Western blot, overexpressed in HEK293T; type: cell-based, human; details: 24h, 5μM
[13] = target: TGFBR2 (Homo sapiens, UniProt P37173); assay: TGFBR2 protein levels by Western blot; type: cell-based; details: HEK293T, DLD1 and A549 cells, 5μM
[14] = system: TGFBR2; assay: TGFBR2 protein levels by Western blot; type: cell-based, human; details: overexpressed in HEK293T, 24h, 5μM
[15] = system: TGFBR2; assay: TGFBR2 internalization; type: cell-based; details: HA-TGFBR2-mCherry, presence of TGFβ2 ligand
[16] = system: H9 hESC; assay: hESC; type: cell-based, human
[17] = system: Wnt signaling; assay: Wnt signaling inhibition; type: cell-based
[18] = system: BMP signaling; assay: BMP signaling inhibition; type: cell-based
[19] = system: calcium channel; assay: Calcium inhibition as mechanism of ITD-1 activities
[20] = system: Cripto−/− mESC, TGFβ2-induced mesoderm; assay: T gene expression in Cripto−/− mESC, mesoderm induced by TGFβ2; type: cell-based, mouse
In short: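 Cripto−/− mESC were moved to serum-free conditions as embryoid bodies. At day 2 of EB formation they received 15 ng/ml TGFβ2 together with test compound. T expression was measured by RT-qPCR. Comparisons were made against a no-TGFβ2 control and against TGFβ2 alone. Mean ± SEM of ≥3 biological replicates; Student's t-test.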

[21] = system: Cripto−/− mESC, Activin A-induced mesoderm; assay: T gene expression in Cripto−/− mESC, mesoderm induced by Activin A; type: cell-based, mouse
In short: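 Mesoderm assay in Cripto−/− mESCs under serum-free conditions. At day 2 of embryoid body formation, cells are given 15 ng/ml Activin A plus test compound. T (Brachyury) mRNA is quantified by RT-qPCR (SYBR Green) on cDNA from total RNA and compared with no-Activin and Activin-alone controls. Data are mean ± SEM of ≥3 biological replicates; Student's t-test.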

[22] = system: other tyrosine kinase receptors; assay: Levels of other tyrosine kinase receptors; type: cell-based
[23] = system: mESC; assay: RT-qPCR of germ layer and lineage markers in mESC; type: cell-based, mouse
[24] = system: HEK293T cells; assay: Toxicity control for inhibitory activity; type: cell-based, human
In short: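 Toxicity in the reporter assays is judged from Renilla luciferase levels, Alamar Blue viability or microscopy. Doses judged toxic are removed before IC50/EC50 curve fitting.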

[25] = added day 3-5 of differentiation
[26] = given at day 1 of differentiation

type I (TGFBR1) TGFβ receptor, sequence (P36897 34-503, species assumed): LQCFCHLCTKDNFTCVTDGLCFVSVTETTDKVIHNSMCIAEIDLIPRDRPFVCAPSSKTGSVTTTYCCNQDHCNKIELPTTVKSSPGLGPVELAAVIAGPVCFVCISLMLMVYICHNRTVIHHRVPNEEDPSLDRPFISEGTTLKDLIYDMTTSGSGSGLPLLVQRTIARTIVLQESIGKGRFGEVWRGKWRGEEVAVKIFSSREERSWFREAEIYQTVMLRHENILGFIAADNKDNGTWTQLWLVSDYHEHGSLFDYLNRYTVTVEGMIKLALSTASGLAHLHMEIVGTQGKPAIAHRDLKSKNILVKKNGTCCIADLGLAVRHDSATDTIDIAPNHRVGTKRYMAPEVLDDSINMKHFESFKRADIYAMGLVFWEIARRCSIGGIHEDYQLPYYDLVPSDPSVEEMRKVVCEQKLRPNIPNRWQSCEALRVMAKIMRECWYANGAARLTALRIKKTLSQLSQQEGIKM
TGFBR2 (Homo sapiens, UniProt P37173), sequence (P37173 23-567): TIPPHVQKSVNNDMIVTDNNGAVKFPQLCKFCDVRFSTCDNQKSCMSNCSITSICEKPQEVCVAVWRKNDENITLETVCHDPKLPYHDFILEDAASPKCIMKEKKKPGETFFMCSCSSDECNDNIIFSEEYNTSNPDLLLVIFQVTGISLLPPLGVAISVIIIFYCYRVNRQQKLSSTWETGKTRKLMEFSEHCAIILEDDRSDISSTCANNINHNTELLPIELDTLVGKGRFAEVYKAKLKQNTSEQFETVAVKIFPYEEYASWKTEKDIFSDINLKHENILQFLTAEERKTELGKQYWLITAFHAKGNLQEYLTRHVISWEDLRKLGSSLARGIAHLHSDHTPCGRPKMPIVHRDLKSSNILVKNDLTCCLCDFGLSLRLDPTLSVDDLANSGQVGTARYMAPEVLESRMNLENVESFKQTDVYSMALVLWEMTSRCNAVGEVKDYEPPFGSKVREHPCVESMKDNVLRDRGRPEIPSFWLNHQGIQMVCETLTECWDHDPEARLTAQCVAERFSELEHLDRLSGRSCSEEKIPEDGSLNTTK
type II (TGFBR2) TGFβ receptor, sequence (P37173 23-567, species assumed): as the sequence (P37173 23-567) above

Molecule: c1cc(-c2cnn3cc(-c4ccc(OCCN5CCCCC5)cc4)cnc23)ccn1 [Dorsomorphin]
mesoderm induction (T-GFP+ cells) [1]: did not affect mesoderm

Molecule: CCOC(=O)C1=C(C)NC2=C(C(=O)CC(C)(C)C2)C1c1ccc(-c2ccccc2)cc1 (stereo not drawn) [ITD-1(+)]
cardiogenesis (Myh6-GFP) [2, 25]: drove cardiomyogenesis

IC50 ([3]; HEK293T, TGFβ2 15ng/ml): 850 nM
TGFBR1 kinase activity [7]: did not block the kinase activity
TGFBR2 kinase activity [8]: did not block the kinase activity
Emax, maximal depletion of HA-TGFBR2 ([11]; cell surface receptor): ~ 80%
time needed to reduce TGFBR2 levels ([11]; time course, flow cytometry): At least 6 h
time of maximum reduction of TGFBR2 levels ([11]; time course, flow cytometry): ≤ 24 h
Emax, maximal depletion of TGFBR2-mCherry ([11]; total receptor): ~ 50%
endogenous TGFBR2 levels [13]: decreased endogenous TGFBR2 levels
Molecule: CCOC(=O)C1=C(C)NC2=C(C(=O)CC(C)(C)C2)C1c1ccc(-c2ccccc2)cc1 (stereo not drawn) [ITD-1]
efficacy of TGFβ2 signaling inhibition (Emax, % inhibition) ([3]; HEK293T, SBE4-Luc): 92%
Activin A signal inhibition (SBE4-Luc) [4]: weak and partial inhibitor
induction of Lefty1 in response to TGFβ2 ([5]; 5μM): effectively blocked induction
additional time needed to inhibit Lefty1 expression compared to SB-431542 ([5]; TGFβ2 treatment): ~ 3 h
induction of Lefty1 in response to Activin A [6]: not to Activin A
phosphorylation of SMAD2/3 induced by TGFβ2 [9]: potently blocked phosphorylation
phosphorylation of SMAD2/3 in response to Activin A [10]: only minimally
TGFBR1 protein levels [12]: did not affect TGFBR1
TGFBR2 protein levels [14]: strongly downregulated TGFBR2 protein levels
immediate internalization of TGFBR2 [15]: did not block immediate internalization of TGFBR2
mesoderm induction (T-GFP+ cells) [1]: diminished the number of mesoderm cells
cardiogenesis (Myh6-GFP) ([2]; added day 1-3 of differentiation, before mesoderm induction): completely abolished cardiogenesis
cardiogenesis (Myh6-GFP) [2, 25]: drove cardiomyogenesis; also recorded: optimally promoted cardiogenesis and beating cell clusters
enhancement of TNNT2+ cardiomyocyte yield ([16]; added day 1-5, analysed day 6): ~ 30%
resulting cardiomyocytes (TNNT2+) ([16]; added day 1-5, analysed day 6): ~ 60%
Wnt signaling inhibition [17]: did not inhibit Wnt signaling; also recorded: not inhibited
BMP signaling inhibition [18]: not inhibited
role of calcium inhibition in ITD-1 activities [19]: no evidence was found for a role through calcium inhibition
mesoderm induced by TGFβ (T gene expression) [20]: selectively blocked mesoderm induced by TGFβ
mesoderm induced by Activin A (T gene expression) [21]: not by Activin A
effect on other tyrosine kinase receptors [22]: did not affect other tyrosine kinase receptors
germ layer markers at day 5 (RT-qPCR) [23, 26]: induced ectoderm at the expense of mesoderm
lineage markers at day 10 (RT-qPCR) [23, 26]: markers for mesoderm tissues such as heart, endothelium, smooth muscle and blood were all downregulated, while neural markers were upregulated
marker expression at day 5 (RT-qPCR) ([23]; mESC treated day 3-5): only the cardiac progenitor specific markers Kdr and Mesp1 were increased
marker expression at day 10 (RT-qPCR) ([23]; mESC treated day 3-5): only cardiac-specific markers were increased
toxicity as cause of inhibitory activity [24]: Toxicity was not responsible

Molecule: c1ccc(-c2[nH]ncc2-c2ccnc3ccccc23)nc1 [LY-364947, reference compound]
mesoderm induction (T-GFP+ cells) [1]: diminished the number of mesoderm cells
cardiogenesis (Myh6-GFP) [2, 25]: drove cardiomyogenesis

IC50 ([3]; Homo sapiens, HEK-293T): 70 nM
Molecule: NC(=O)c1ccc(-c2nc(-c3ccc4c(c3)OCO4)c(-c3ccccn3)[nH]2)cc1 [SB-431542, reference compound]
immediate internalization of TGFBR2 [15]: abolished internalization
mesoderm induction (T-GFP+ cells) [1]: diminished the number of mesoderm cells
cardiogenesis (Myh6-GFP) [2, 25]: drove cardiomyogenesis
cardiogenesis in hESC ([16]; mesoderm patterning stage, data not shown): completely blocked cardiogenesis

Molecule: IWP
mesoderm induction (T-GFP+ cells) [1]: diminished the number of mesoderm cells

B1: TGFβ2: TGFβ family member ligand added to ESC cultures (protein, UniProt P61812 303-414, looked up)
Transforming growth factor …: ALDAAYCFRNVQDNCCLRPLYIDFKRDLGWKWIHEPKGYNANFCAGACPYLWSSDTQHSRVLSLYNTINPEASASPCCVSQDLEPLTILYYIGKTPKIEQLSNMIVKSCKCS
cardiogenesis (Myh6-GFP) [2, 25]: inhibited cardiogenesis
